# Laboratory results from ChEMBL document CHEMBL1138564, “Microwave-induced synthesis and anti-microbial activities of 7,10,11,12-tetrahydrobenzo[c]acridin-8(9H)-one derivatives” (2009).
# The source made the active and inactive calls. The calls are words filed in the database; no cut-off is given here.
# How the values were obtained:
# Salmonella typhimurium [1] = test: Antimicrobial activity against Salmonella Typhimurium NCIM 2501 at 1000 ug/disk after 24 hrs by disk diffusion method; format: functional, Salmonella enterica subsp. enterica serovar Typhimurium; conditions: for diameter of the inhibition zone (DIZ): Salmonella enterica subsp. enterica serovar Typhimurium
# Outline: (§1)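 Disc diffusion. 100 µl of bacterial suspension at 10⁸ CFU/ml was spread on Mueller–Hinton agar. Discs loaded with test compound dissolved in DMSO were placed on the lawn, with a DMSO-only disc as negative control. Plates were incubated at 37 °C for 24 h, and the inhibition zone diameter was measured.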
# Klebsiella aerogenes = test: Antimicrobial activity against Klebsiella aerogenes NCIM 2239 at 500 ug/disk after 24 hrs by disk diffusion method; format: functional
# Outline: (§2)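 Disc diffusion on Mueller–Hinton agar. 100 µl of bacterial suspension at 10⁸ CFU/ml is spread on the plate. Discs carry test compounds at two loadings, dissolved in DMSO; DMSO alone serves as negative control. Ofloxacin disc is the positive reference. Plates are incubated at 37 °C for 24 h, and the inhibition zone diameter is measured.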
# Aliivibrio fischeri [2] = test: Antimicrobial activity against Vibrio fischeri NCIM 2154 after 24 hrs by serial dilution method; format: functional; conditions: NCIM 2154, 24 h
# Pseudomonas aeruginosa [3] = test: Antimicrobial activity against Pseudomonas aeruginosa NCIM 2200 at 500 ug/disk after 24 hrs by disk diffusion method; format: functional; outline: as §1
# Trichoderma viride [4] = test: Antimicrobial activity against Trichoderma viride NCIM 1195 at 1000 ug/disk after 72 hrs by disk diffusion method; format: functional; conditions: NCIM 1195, 72 h, read-out: DIZ
# Outline: (§3)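 Fungal disc diffusion. 100 µl of suspension at 10⁶ CFU/ml was spread on Sabouraud's dextrose agar. Discs carrying test compound in DMSO were applied, with a DMSO-only disc as negative control. Plates were incubated at 27 °C for 72 h, and the zone of inhibition diameter was measured.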
# Aspergillus parasiticus [5] = test: Antimicrobial activity against Aspergillus parasiticus NCIM 904 at 500 ug/disk after 72 hrs by disk diffusion method; format: functional; conditions: NCIM 904, 72 h, read-out: DIZ
# Outline: (§4)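 Disc diffusion on Sabouraud's dextrose agar. 100 µl of fungal suspension at 10⁶ CFU/ml is spread on the plate. Discs carry test compounds at two loadings in DMSO; DMSO alone is the negative control. Clotrimazole disc is the positive reference. Plates are incubated at 27 °C for 72 h, and the zone of inhibition diameter is measured.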
# Staphylococcus [6] = test: Antimicrobial activity against Staphylococcus albus NCIM 2178 at 1000 ug/disk after 24 hrs by disk diffusion method; format: functional; outline: as §1
# [7] = tested on: Rhodococcus corynebacterioides; test: Antimicrobial activity against Corynebacterium rubrum NCIM 2252 at 500 ug/disk after 24 hrs by disk diffusion method; format: functional; conditions: Rhodococcoides corynebacterioides, NCIM 2252, 24 h; read-out: DIZ; outline: as §2
# Aspergillus flavus [8] = test: Antimicrobial activity against Aspergillus flavus NCIM 902 at 500 ug/disk after 72 hrs by disk diffusion method; format: functional; conditions: NCIM 902, 72 h, read-out: DIZ; outline: as §4
# Salmonella typhimurium [9] = test: Antimicrobial activity against Salmonella Typhimurium NCIM 2501 at 500 ug/disk after 24 hrs by disk diffusion method; format: functional, Salmonella enterica subsp. enterica serovar Typhimurium; conditions: for diameter of the inhibition zone (DIZ): Salmonella enterica subsp. enterica serovar Typhimurium; outline: as §1
# Aspergillus flavus [10] = test: Antimicrobial activity against Aspergillus flavus NCIM 902 after 72 hrs by serial dilution method; format: functional; conditions: NCIM 535, 72 h, in the assay text read “NCIM 535” for “NCIM 902”
# Outline: (§5)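 MIC by broth dilution in Sabouraud's dextrose broth, only for fungi sensitive in disc diffusion. Two-fold serial dilutions of compounds are made in 1 ml broth per tube, range 3.9 to 1000. Inoculated tubes are incubated at 27 °C for 72 h.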
# Proteus vulgaris [11] = test: Antimicrobial activity against Proteus vulgaris NCIM 2027 at 1000 ug/disk after 24 hrs by disk diffusion method; format: functional; outline: as §2
# Aspergillus parasiticus [12] = test: Antimicrobial activity against Aspergillus parasiticus NCIM 904 after 72 hrs by serial dilution method; format: functional; conditions: NCIM 904, 72 h; outline: as §5
# Aliivibrio fischeri [13] = test: Antimicrobial activity against Vibrio fischeri NCIM 2154 at 500 ug/disk after 24 hrs by disk diffusion method; format: functional; conditions: NCIM 2154, 24 h, read-out: DIZ; outline: as §1
# Escherichia coli [14] = test: Antimicrobial activity against Escherichia coli NCIM 2065 at 500 ug/disk after 24 hrs by disk diffusion method; format: functional; conditions: for zone of inhibition at 500 µg/disc: NCIM 2065, 24 h, read-out: DIZ; outline: as §2
# Pseudomonas aeruginosa [15] = test: Antimicrobial activity against Pseudomonas aeruginosa NCIM 2200 at 1000 ug/disk after 24 hrs by disk diffusion method; format: functional; outline: as §2
# [16] = tested on: Rhodococcus corynebacterioides; test: Antimicrobial activity against Corynebacterium rubrum NCIM 2252 at 1000 ug/disk after 24 hrs by disk diffusion method; format: functional; conditions: Rhodococcoides corynebacterioides, NCIM 2252, 24 h; read-out: DIZ; outline: as §2
# Escherichia coli [17] = test: Antimicrobial activity against Escherichia coli NCIM 2065 at 1000 ug/disk after 24 hrs by disk diffusion method; format: functional; conditions: NCIM 2065, 24 h, read-out: DIZ; outline: as §2
# Aspergillus fumigatus = test: Antimicrobial activity against Aspergillus fumigatus NCIM 902 at 500 ug/disk after 72 hrs by disk diffusion method; format: functional; outline: as §4
# Lipomyces lipofer [18] = test: Antimicrobial activity against Lipomyces lipofer NCIM 3252 at 500 ug/disk after 72 hrs by disk diffusion method; format: functional; outline: as §4
# Penicillium chrysogenum [19] = test: Antimicrobial activity against Penicillium chrysogenum NCIM 707 at 1000 ug/disk after 72 hrs by disk diffusion method; format: functional; outline: as §4
# Lipomyces lipofer [20] = test: Antimicrobial activity against Lipomyces lipofer NCIM 3252 at 1000 ug/disk after 72 hrs by disk diffusion method; format: functional; outline: as §4
# Penicillium chrysogenum [21] = test: Antimicrobial activity against Penicillium chrysogenum NCIM 707 at 500 ug/disk after 72 hrs by disk diffusion method; format: functional; outline: as §4
# Aliivibrio fischeri [22] = test: Antimicrobial activity against Vibrio fischeri NCIM 2154 at 1000 ug/disk after 24 hrs by disk diffusion method; format: functional; conditions: NCIM 2154, 24 h, read-out: DIZ; outline: as §1
# Aspergillus flavus [23] = test: Antimicrobial activity against Aspergillus flavus NCIM 902 at 1000 ug/disk after 72 hrs by disk diffusion method; format: functional; conditions: NCIM 902, 72 h, read-out: DIZ; outline: as §4
# Proteus vulgaris [24] = test: Antimicrobial activity against Proteus vulgaris NCIM 2027 at 500 ug/disk after 24 hrs by disk diffusion method; format: functional; outline: as §2
# Staphylococcus [25] = test: Antimicrobial activity against Staphylococcus albus NCIM 2178 at 500 ug/disk after 24 hrs by disk diffusion method; format: functional; outline: as §1
# Bacillus cereus = test: Antimicrobial activity against Bacillus cereus NCIM 2155 at 1000 ug/disk after 24 hrs by disk diffusion method; format: functional; outline: as §2
# Rhodotorula mucilaginosa [26] = test: Antimicrobial activity against Rhodotorula rubra NCIM 3174 at 500 ug/disk after 72 hrs by disk diffusion method; format: functional; conditions: NCIM 3174, 72 h, read-out: DIZ; outline: as §3
# Escherichia coli [27] = test: Antimicrobial activity against Escherichia coli NCIM 2065 after 24 hrs by serial dilution method; format: functional; conditions: NCIM 2065, 24 h
# Outline: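 Broth dilution MIC in nutrient broth, run only for organisms found sensitive in disc diffusion. Compounds are two-fold serially diluted in 1 ml sterile broth per tube, spanning 3.9 to 1000. Inoculated tubes are incubated at 37 °C for 24 h.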
# Trichoderma viride [28] = test: Antimicrobial activity against Trichoderma viride NCIM 1195 at 500 ug/disk after 72 hrs by disk diffusion method; format: functional; conditions: NCIM 1195, 72 h, read-out: DIZ; outline: as §3
# Rhodotorula mucilaginosa [29] = test: Antimicrobial activity against Rhodotorula rubra NCIM 3174 at 1000 ug/disk after 72 hrs by disk diffusion method; format: functional; conditions: NCIM 3174, 72 h, read-out: DIZ; outline: as §3
# Bacillus subtilis = test: Antimicrobial activity against Bacillus subtilis NCIM 2063 at 500 ug/disk after 24 hrs by disk diffusion method; format: functional; conditions: NCIM 2063, 24 h, read-out: DIZ; outline: as §2
# [30] = Salmonella enterica, NCIM 2501, 24 h, read-out: DIZ
SMILES,MIC (Aliivibrio fischeri [2]) [µg/mL],zone of inhibition at 1000 µg/disc (Trichoderma viride [4]) [mm],zone of inhibition at 500 µg/disc (Aspergillus parasiticus [5]) [mm],zone of inhibition at 500 µg/disc [7] [mm],zone of inhibition at 500 µg/disc (Aspergillus flavus [8]) [mm],MIC (Aspergillus flavus [10]) [µg/mL],MIC (Aspergillus parasiticus [12]) [µg/mL],zone of inhibition at 500 µg/disc (Aliivibrio fischeri [13]) [mm],zone of inhibition at 500 µg/disc (Escherichia coli [14]) [mm],zone of inhibition at 1000 µg/disc [16] [mm],zone of inhibition at 1000 µg/disc (Escherichia coli [17]) [mm],diameter of the inhibition zone (DIZ) (Aspergillus fumigatus),zone of inhibition at 1000 µg/disc (Aliivibrio fischeri [22]) [mm],zone of inhibition at 1000 µg/disc (Aspergillus flavus [23]) [mm],diameter of the inhibition zone (DIZ) (Bacillus cereus),zone of inhibition at 500 µg/disc (Rhodotorula mucilaginosa [26]) [mm],MIC (Escherichia coli [27]) [µg/mL],zone of inhibition at 500 µg/disc (Trichoderma viride [28]) [mm],zone of inhibition at 1000 µg/disc (Rhodotorula mucilaginosa [29]) [mm],zone of inhibition at 500 µg/disc (Bacillus subtilis) [mm],also measured
O=C1CCCC2=C1C(c1ccc(O)cc1)c1ccc3ccccc3c1N2 (centres undefined),125,11,12,7,7,125,15.6,7,7,9,9,inactive,9,8,inactive,12,125,10,14,9,"zone of inhibition at 1000 µg/disc (Salmonella typhimurium [1]; [30]): 9 mm; zone of inhibition at 500 µg/disc (Klebsiella aerogenes; NCIM 2239, 24 h, read-out: DIZ): 7 mm; zone of inhibition at 500 µg/disc (Pseudomonas aeruginosa [3]; NCIM 2200, 24 h, read-out: DIZ): 7 mm; zone of inhibition at 1000 µg/disc (Staphylococcus [6]; NCIM 2178, 24 h, read-out: DIZ): 10 mm; zone of inhibition at 500 µg/disc (Salmonella typhimurium [9]; [30]): 7 mm; zone of inhibition at 1000 µg/disc (Proteus vulgaris [11]; NCIM 2027, 24 h, read-out: DIZ): 9 mm; zone of inhibition at 1000 µg/disc (Pseudomonas aeruginosa [15]; NCIM 2200, 24 h, read-out: DIZ): 9 mm; zone of inhibition at 500 µg/disc (Lipomyces lipofer [18]; NCIM 3252, 72 h, read-out: DIZ): 10 mm; zone of inhibition at 1000 µg/disc (Penicillium chrysogenum [19]; NCIM 707, 72 h, read-out: DIZ): 10 mm; zone of inhibition at 1000 µg/disc (Lipomyces lipofer [20]; NCIM 3252, 72 h, read-out: DIZ): 11 mm; zone of inhibition at 500 µg/disc (Penicillium chrysogenum [21]; NCIM 707, 72 h, read-out: DIZ): 9 mm; zone of inhibition at 500 µg/disc (Proteus vulgaris [24]; NCIM 2027, 24 h, read-out: DIZ): 7 mm; zone of inhibition at 500 µg/disc (Staphylococcus [25]; NCIM 2178, 24 h, read-out: DIZ): 8 mm"
O=C1CCCC2=C1C(c1ccccc1Cl)c1ccc3ccccc3c1N2 (centres undefined),125,10,8,7,7,62.5,62.5,7,–,8,8,inactive,9,9,inactive,13,125,9,16,7,diameter of the inhibition zone (DIZ) (Salmonella typhimurium [1]): inactive; diameter of the inhibition zone (DIZ) (Klebsiella aerogenes): inactive; diameter of the inhibition zone (DIZ) (Pseudomonas aeruginosa [3]): inactive; diameter of the inhibition zone (DIZ) (Staphylococcus [6]): inactive; diameter of the inhibition zone (DIZ) (Salmonella typhimurium [9]): inactive; diameter of the inhibition zone (DIZ) (Proteus vulgaris [11]): inactive; diameter of the inhibition zone (DIZ) (Escherichia coli [14]): inactive; diameter of the inhibition zone (DIZ) (Pseudomonas aeruginosa [15]): inactive; diameter of the inhibition zone (DIZ) (Lipomyces lipofer [18]): inactive; diameter of the inhibition zone (DIZ) (Penicillium chrysogenum [19]): inactive; diameter of the inhibition zone (DIZ) (Lipomyces lipofer [20]): inactive; diameter of the inhibition zone (DIZ) (Penicillium chrysogenum [21]): inactive; diameter of the inhibition zone (DIZ) (Proteus vulgaris [24]): inactive; diameter of the inhibition zone (DIZ) (Staphylococcus [25]): inactive
O=C1CCCC2=C1C(c1cccc(Cl)c1)c1ccc3ccccc3c1N2 (centres undefined),62.5,10,12,7,9,62.5,15.6,9,7,9,9,–,10,11,inactive,8,62.5,8,10,8,"diameter of the inhibition zone (DIZ) (Salmonella typhimurium [1]): inactive; diameter of the inhibition zone (DIZ) (Klebsiella aerogenes): inactive; diameter of the inhibition zone (DIZ) (Pseudomonas aeruginosa [3]): inactive; diameter of the inhibition zone (DIZ) (Staphylococcus [6]): inactive; diameter of the inhibition zone (DIZ) (Salmonella typhimurium [9]): inactive; diameter of the inhibition zone (DIZ) (Proteus vulgaris [11]): inactive; diameter of the inhibition zone (DIZ) (Pseudomonas aeruginosa [15]): inactive; zone of inhibition at 500 µg/disc (Aspergillus fumigatus; NCIM 902, 72 h, read-out: DIZ): 8 mm; diameter of the inhibition zone (DIZ) (Lipomyces lipofer [18]): inactive; diameter of the inhibition zone (DIZ) (Penicillium chrysogenum [19]): inactive; diameter of the inhibition zone (DIZ) (Lipomyces lipofer [20]): inactive; diameter of the inhibition zone (DIZ) (Penicillium chrysogenum [21]): inactive; diameter of the inhibition zone (DIZ) (Proteus vulgaris [24]): inactive; diameter of the inhibition zone (DIZ) (Staphylococcus [25]): inactive"
